Reference: PMC11303814 (Nature Communications, 2024)
Residue numbers refer to the chain shown, from its start. Entries after “also recorded” stand apart in the source; their conditions may differ.

What was measured:
Assay type in all cases: cell-based
[1] = biological target: T1, rP2X7 triple mutant (R125A/Q143A/I214A) (Rattus norvegicus, UniProt Q64663, I214A/Q143A/R125A); experiment: TEVC efficacy experiments, triple mutant rP2X7 in oocytes; conditions: identical concentrations
T1 sequence (Q64663 1-595 R125A/Q143A/I214A): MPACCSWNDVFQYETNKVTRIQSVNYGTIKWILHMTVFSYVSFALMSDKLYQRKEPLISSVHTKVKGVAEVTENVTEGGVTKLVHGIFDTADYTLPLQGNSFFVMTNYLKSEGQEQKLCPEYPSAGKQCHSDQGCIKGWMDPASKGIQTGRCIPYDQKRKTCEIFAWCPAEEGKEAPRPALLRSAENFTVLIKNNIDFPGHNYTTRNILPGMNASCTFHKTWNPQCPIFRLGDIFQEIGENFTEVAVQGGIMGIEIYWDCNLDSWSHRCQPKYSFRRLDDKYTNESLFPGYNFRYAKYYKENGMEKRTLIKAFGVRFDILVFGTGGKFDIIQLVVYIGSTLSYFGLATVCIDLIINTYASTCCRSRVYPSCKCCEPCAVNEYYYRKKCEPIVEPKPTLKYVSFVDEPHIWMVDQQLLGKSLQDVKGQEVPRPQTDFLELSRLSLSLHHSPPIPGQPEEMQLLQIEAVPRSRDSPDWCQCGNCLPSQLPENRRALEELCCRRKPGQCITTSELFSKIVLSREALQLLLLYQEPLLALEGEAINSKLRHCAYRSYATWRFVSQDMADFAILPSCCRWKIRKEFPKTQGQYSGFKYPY
Outline: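 Oocytes expressing rP2X7 (~20 h after mRNA injection), TEVC in pH 7.4 HEPES/flufenamic acid buffer. Each oocyte first received 100 µM ATP as the normalization reference, then sequentially 50 µM ATP, 50 µM BzATP, 100 µM ATP and 100 µM BzATP, with buffer washout to baseline between applications. Normalized currents are from triplicates per concentration per construct; mean ± SD.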

[2] = biological target: T2, rP2X7-Q143A/I214A (Rattus norvegicus, UniProt Q64663, I214A/Q143A); experiment: TEVC deactivation time; conditions: after 100 μM ATP or 10 μM BzATP
T2 sequence (Q64663 1-595 Q143A/I214A): T1 sequence (Q64663 1-595 R125A/Q143A/I214A) with A125R
Outline: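 Xenopus oocytes injected with 50 nL of 10 ng/µL mutant rP2X7 mRNA, expressed ~20 h, clamped in pH 7.4 HEPES buffer with 0.1 mM flufenamic acid and EDTA. Currents were evoked by 100 µM ATP or 10 µM BzATP. τ is the time for current to return to 63% of baseline after agonist removal, from a one- or two-phase decay fit. Done in triplicate over first to third applications per oocyte; mean ± SD.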

[3] = biological target: T3, rP2X7-Q143A (Rattus norvegicus, UniProt Q64663, Q143A); experiment: TEVC dose response; conditions: read-out: EC50 (apparent affinity), mean ± SD, triplicate
T3 sequence (Q64663 1-595 Q143A): T1 sequence (Q64663 1-595 R125A/Q143A/I214A) with A125R, A214I
Outline: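 TEVC was run on Xenopus oocytes ~20 h after injection of wild-type or mutant rP2X7 mRNA, in pH 7.4 HEPES buffer with 0.1 mM flufenamic acid. Receptors were facilitated at 100 µM before recording. Dilution series: ATP 1.5 mM–2 µM (7 points), BzATP 300–0.14 µM (8 points). Responses were normalized to the largest concentration, fitted by nonlinear regression for EC50, and averaged across triplicates (mean ± SD).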

Compound | efficacy (agonist character, current amplitude) [1] | deactivation lifetime τ [2] | EC50 [3]
Nc1ncnc2c1ncn2[C@@H]1O[C@H](COP(=O)(O)OP(=O)(O)OP(=O)(O)O)[C@@H](O)[C@H]1O [ATP] | equivalent agonists in terms of efficacy; also recorded: equal current amplitudes | 2.9 ± 1.0 s | 113 ± 30 µM
BzATP | equivalent agonists in terms of efficacy; also recorded: equal current amplitudes | 4.3 ± 1.7 s | 8.5 ± 3.2 µM
